Marks after values point to notes of the source that are not given here.
Experiment: Safety and tolerability
Assay type: in vivo, Japanese patients
How it was run: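 In this open-label study, once-daily oral dosing escalated 20–300 mg/d by Bayesian continual reassessment. DLTs were judged from Cycles 0 and 1, and MTD/RD came from the posterior mean DLT rate plus investigator assessment. Treatment-emergent AEs were graded by NCI-CTCAE v4.0 for seriousness, duration and relatedness. The safety analysis set comprised all patients given ≥1 dose.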

**Q.** What does the source list for `CCc1nc(C(N)=O)c(Nc2ccc(N3CCC(N4CCN(C)CC4)CC3)c(OC)c2)nc1NC1CCOCC1` [gilteritinib]?
**A.** AEs leading to discontinuation of the study drug (20 mg (n = 1)): 0 n (%); Any AE (20 mg (n = 1)): 1 (100%) n (%); Deaths (20 mg (n = 1)): 0 n (%); Drug-related AE (20 mg (n = 1)): 1 (100%) n (%); Drug-related AEs leading to discontinuation of the study drug (20 mg (n = 1)): 0 n (%); Drug-related grade ≥3 AEs (20 mg (n = 1)): 0 n (%); Drug-related serious AEs (20 mg (n = 1)): 0 n (%); Grade ≥3 AEs (20 mg (n = 1)): 1 (100%) n (%); Serious AE: Acute cholangitis (20 mg (n = 1)): 0 n (%); Serious AE: Bronchopneumonia (20 mg (n = 1)): 0 n (%); Serious AE: Bronchopulmonary aspergillosis (20 mg (n = 1)): 0 n (%); Serious AE: Cardiomyopathy (20 mg (n = 1)): 0 n (%); Serious AE: Device-related infection (20 mg (n = 1)): 0 n (%); Serious AE: Edema (20 mg (n = 1)): 0 n (%); Serious AE: Febrile neutropenia (20 mg (n = 1)): 0 n (%); Serious AE: Increased level of fibrin degradation products (20 mg (n = 1)): 0 n (%); Serious AE: Pneumonia (20 mg (n = 1)): 0 n (%); Serious AE: Sepsis (20 mg (n = 1)): 0 n (%); Serious AE: Subdural hematoma (20 mg (n = 1)): 0 n (%); Serious AEs (20 mg (n = 1)): 0 n (%); AEs leading to discontinuation of the study drug (40 mg (n = 4)): 1 (25%) n (%); Any AE (40 mg (n = 4)): 4 (100%) n (%); Deaths (40 mg (n = 4)): 0 n (%); Drug-related AE (40 mg (n = 4)): 3 (75%) n (%); Drug-related AEs leading to discontinuation of the study drug (40 mg (n = 4)): 1 (25%) n (%); Drug-related grade ≥3 AEs (40 mg (n = 4)): 1 (25%) n (%); Drug-related serious AEs (40 mg (n = 4)): 1 (25%) n (%); Grade ≥3 AEs (40 mg (n = 4)): 2 (50%) n (%); Serious AE: Acute cholangitis (40 mg (n = 4)): 0 n (%); Serious AE: Bronchopneumonia (40 mg (n = 4)): 0 n (%); Serious AE: Bronchopulmonary aspergillosis (40 mg (n = 4)): 0 n (%); Serious AE: Cardiomyopathy (40 mg (n = 4)): 0 n (%); Serious AE: Device-related infection (40 mg (n = 4)): 1 (25%) n (%); Serious AE: Edema (40 mg (n = 4)): 1 (25%) n (%); Serious AE: Febrile neutropenia (40 mg (n = 4)): 0 n (%); Serious AE: Increased level of fibrin degradation products (40 mg (n = 4)): 0 n (%); Serious AE: Pneumonia (40 mg (n = 4)): 1 (25%) n (%); Serious AE: Sepsis (40 mg (n = 4)): 0 n (%); Serious AE: Subdural hematoma (40 mg (n = 4)): 0 n (%); Serious AEs (40 mg (n = 4)): 1 (25%) n (%); AE resulting in permanent discontinuation: pneumonia (40 mg/d): 1 n; AEs leading to discontinuation of the study drug (80 mg (n = 4)): 1 (25%) n (%); Any AE (80 mg (n = 4)): 4 (100%) n (%); Drug-related AE (80 mg (n = 4)): 3 (75%) n (%); Drug-related AEs leading to discontinuation of the study drug (80 mg (n = 4)): 1 (25%) n (%); Drug-related grade ≥3 AEs (80 mg (n = 4)): 1 (25%) n (%); Drug-related serious AEs (80 mg (n = 4)): 1 (25%) n (%); Grade ≥3 AEs (80 mg (n = 4)): 2 (50%) n (%); Serious AE: Acute cholangitis (80 mg (n = 4)): 1 (25%) n (%); Serious AE: Bronchopneumonia (80 mg (n = 4)): 1 (25%) n (%); Serious AE: Bronchopulmonary aspergillosis (80 mg (n = 4)): 0 n (%); Serious AE: Cardiomyopathy (80 mg (n = 4)): 0 n (%); Serious AE: Device-related infection (80 mg (n = 4)): 0 n (%); Serious AE: Edema (80 mg (n = 4)): 0 n (%); Serious AE: Febrile neutropenia (80 mg (n = 4)): 0 n (%); Serious AE: Increased level of fibrin degradation products (80 mg (n = 4)): 0 n (%); Serious AE: Pneumonia (80 mg (n = 4)): 0 n (%); Serious AE: Sepsis (80 mg (n = 4)): 1 (25%) n (%); Serious AE: Subdural hematoma (80 mg (n = 4)): 1 (25%) n (%); Serious AEs (80 mg (n = 4)): 1 (25%) n (%); Deaths (80 mg (n = 4), cause of death considered related to the study drug): 1 (25%) ^a n (%); AE resulting in permanent discontinuation: subdural hematoma (80 mg/d): 1 n; AEs leading to discontinuation of the study drug (120 mg (n = 4)): 0 n (%); Any AE (120 mg (n = 4)): 4 (100%) n (%); Deaths (120 mg (n = 4)): 0 n (%); Drug-related AE (120 mg (n = 4)): 4 (100%) n (%); Drug-related AEs leading to discontinuation of the study drug (120 mg (n = 4)): 0 n (%); Drug-related grade ≥3 AEs (120 mg (n = 4)): 1 (25%) n (%); Drug-related serious AEs (120 mg (n = 4)): 0 n (%); Grade ≥3 AEs (120 mg (n = 4)): 2 (50%) n (%); Serious AE: Acute cholangitis (120 mg (n = 4)): 0 n (%); Serious AE: Bronchopneumonia (120 mg (n = 4)): 0 n (%); Serious AE: Bronchopulmonary aspergillosis (120 mg (n = 4)): 0 n (%); Serious AE: Cardiomyopathy (120 mg (n = 4)): 0 n (%); Serious AE: Device-related infection (120 mg (n = 4)): 0 n (%); Serious AE: Edema (120 mg (n = 4)): 0 n (%); Serious AE: Febrile neutropenia (120 mg (n = 4)): 0 n (%); Serious AE: Increased level of fibrin degradation products (120 mg (n = 4)): 0 n (%); Serious AE: Pneumonia (120 mg (n = 4)): 0 n (%); Serious AE: Sepsis (120 mg (n = 4)): 0 n (%); Serious AE: Subdural hematoma (120 mg (n = 4)): 0 n (%); Serious AEs (120 mg (n = 4)): 0 n (%); DLT: grade 3 tumor lysis syndrome (120 mg/d): 1 n; AEs leading to discontinuation of the study drug (200 mg (n = 9)): 2 (22.2%) n (%); Any AE (200 mg (n = 9)): 9 (100%) n (%); Deaths (200 mg (n = 9)): 0 n (%); Drug-related AE (200 mg (n = 9)): 9 (100%) n (%); Drug-related AEs leading to discontinuation of the study drug (200 mg (n = 9)): 1 (11.1%) n (%); Drug-related grade ≥3 AEs (200 mg (n = 9)): 4 (44.4%) n (%); Drug-related serious AEs (200 mg (n = 9)): 2 (22.2%) n (%); Grade ≥3 AEs (200 mg (n = 9)): 7 (77.8%) n (%); Serious AE: Acute cholangitis (200 mg (n = 9)): 0 n (%); Serious AE: Bronchopneumonia (200 mg (n = 9)): 0 n (%); Serious AE: Bronchopulmonary aspergillosis (200 mg (n = 9)): 1 (11.1%) n (%); Serious AE: Cardiomyopathy (200 mg (n = 9)): 1 (11.1%) n (%); Serious AE: Device-related infection (200 mg (n = 9)): 0 n (%); Serious AE: Edema (200 mg (n = 9)): 0 n (%); Serious AE: Febrile neutropenia (200 mg (n = 9)): 1 (11.1%) n (%); Serious AE: Increased level of fibrin degradation products (200 mg (n = 9)): 1 (11.1%) n (%); Serious AE: Pneumonia (200 mg (n = 9)): 0 n (%); Serious AE: Sepsis (200 mg (n = 9)): 0 n (%); Serious AE: Subdural hematoma (200 mg (n = 9)): 1 (11.1%) n (%); Serious AEs (200 mg (n = 9)): 5 (55.6%) n (%); AE resulting in permanent discontinuation: elevated blood creatine phosphokinase (200 mg/d): 1 n; AE resulting in permanent discontinuation: delirium (200 mg/d, not considered drug-related): 1 n; AEs leading to discontinuation of the study drug (300 mg (n = 2)): 2 (100%) n (%); Any AE (300 mg (n = 2)): 2 (100%) n (%); Deaths (300 mg (n = 2)): 0 n (%); Drug-related AE (300 mg (n = 2)): 2 (100%) n (%); Drug-related AEs leading to discontinuation of the study drug (300 mg (n = 2)): 2 (100%) n (%); Drug-related grade ≥3 AEs (300 mg (n = 2)): 2 (100%) n (%); Drug-related serious AEs (300 mg (n = 2)): 0 n (%); Grade ≥3 AEs (300 mg (n = 2)): 2 (100%) n (%); Serious AE: Acute cholangitis (300 mg (n = 2)): 0 n (%); Serious AE: Bronchopneumonia (300 mg (n = 2)): 0 n (%); Serious AE: Bronchopulmonary aspergillosis (300 mg (n = 2)): 0 n (%); Serious AE: Cardiomyopathy (300 mg (n = 2)): 0 n (%); Serious AE: Device-related infection (300 mg (n = 2)): 0 n (%); Serious AE: Edema (300 mg (n = 2)): 0 n (%); Serious AE: Febrile neutropenia (300 mg (n = 2)): 0 n (%); Serious AE: Increased level of fibrin degradation products (300 mg (n = 2)): 0 n (%); Serious AE: Pneumonia (300 mg (n = 2)): 0 n (%); Serious AE: Sepsis (300 mg (n = 2)): 0 n (%); Serious AE: Subdural hematoma (300 mg (n = 2)): 0 n (%); Serious AEs (300 mg (n = 2)): 0 n (%); AE resulting in permanent discontinuation: elevated lactate dehydrogenase (300 mg/d): 1 n; AE resulting in permanent discontinuation: pneumonia (300 mg/d): 1 n; DLTs: grade 3 elevated blood lactate dehydrogenase, amylase, blood creatine phosphokinase levels, and syncope (300 mg/d): 2 n; patients with a dose decrease (2 patients): 8.3%; patients with dose interruptions (7 patients): 29.2%; Anemia (Grade 1-2, N = 24): 0 n (%); Bone pain (Grade 1-2, N = 24): 1 (4.2%) n (%); Constipation (Grade 1-2, N = 24): 4 (16.7%) n (%); Corneal erosion (Grade 1-2, N = 24): 4 (16.7%) n (%); Cough (Grade 1-2, N = 24): 3 (12.5%) n (%); Diarrhea (Grade 1-2, N = 24): 6 (25%) n (%); Disseminated intravascular coagulation (Grade 1-2, N = 24): 1 (4.2%) n (%); Dysesthesia (Grade 1-2, N = 24): 2 (8.3%) n (%); Dysgeusia (Grade 1-2, N = 24): 2 (8.3%) n (%); ECG prolonged QT interval (Grade 1-2, N = 24): 1 (4.2%) n (%); Elevated ALT (Grade 1-2, N = 24): 2 (8.3%) n (%); Elevated AST (Grade 1-2, N = 24): 2 (8.3%) n (%); Elevated blood creatine phosphokinase (Grade 1-2, N = 24): 6 (25%) n (%); Elevated blood lactate dehydrogenase (Grade 1-2, N = 24): 7 (29.2%) n (%); Elevated liver enzymes (ALT, AST, and alkaline phosphatase) (Grade 1-2, N = 24): 9 (37.5%) n (%); Epistaxis (Grade 1-2, N = 24): 2 (8.3%) n (%); Febrile neutropenia (Grade 1-2, N = 24): 2 (8.3%) n (%); Headache (Grade 1-2, N = 24): 4 (16.7%) n (%); Hematoma (Grade 1-2, N = 24): 2 (8.3%) n (%); Hypertension (Grade 1-2, N = 24): 5 (20.8%) n (%); Hypokalemia (Grade 1-2, N = 24): 2 (8.3%) n (%); Hypotension (Grade 1-2, N = 24): 2 (8.3%) n (%); Hypoxia (Grade 1-2, N = 24): 2 (8.3%) n (%); Increased amylase (Grade 1-2, N = 24): 1 (4.2%) n (%); Insomnia (Grade 1-2, N = 24): 2 (8.3%) n (%); Lung infection (Grade 1-2, N = 24): 1 (4.2%) n (%); Nausea (Grade 1-2, N = 24): 4 (16.7%) n (%); Pleural effusion (Grade 1-2, N = 24): 3 (12.5%) n (%); Pneumonia (Grade 1-2, N = 24): 1 (4.2%) n (%); Pyrexia (Grade 1-2, N = 24): 7 (29.2%) n (%); Rash (Grade 1-2, N = 24): 3 (12.5%) n (%); Renal impairment (Grade 1-2, N = 24): 5 (20.8%) n (%); Sepsis (Grade 1-2, N = 24): 1 (4.2%) n (%); Somnolence (Grade 1-2, N = 24): 3 (12.5%) n (%)
